Consider 36 molecules from ChEMBL document CHEMBL4414601 (J Med Chem, 2019).

Data set [1] concerns Plasmodium falciparum. The experiment in a line: Antiplasmodial activity against Plasmodium falciparum 3D7A erythrocytic stage assessed as reduction in [3H]hypoxanthine incorporation preincubated for 24 hrs followed by [3H]hypoxanthine addition and measured after 24 hrs by microbeta scintillation counting method. The data set is classed as functional, organism-based. Put shortly:
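Nine threefold serial dilutions from 5 μM top concentration. Incubated 24 h at 37 °C under 5% CO2/5% O2/90% N2, then 0.2 μCi [3H]-hypoxanthine per well for another 24 h. Cells harvested on glass fibre filters and counted. Data normalized to compound-free parasitized RBCs; IC50 fitted.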

Data set [2] can be described thus: Lipophilicity, LogD of compound by reverse phase HPLC analysis.
The nature of data set [3]: Aqueous solubility of compound. The following applies: buffer.
Data set [4] has as its system L929. The experiment in a line: Cytotoxicity against mouse L929 cells assessed as reduction in viability by dual luciferase reporter gene assay. It is filed as ADME, cell-based.
A short description of data set [5]: Permeability of compound by PAMPA.

≈ marks a conversion by molar mass, not a printed value. A value given as a limit tells only on which side of the number the result lay.

With `Cc1nnc(Nc2nccc(-c3sc(C4CCNCC4)nc3-c3ccc(F)cc3)n2)s1`, the values for the EC50 in data set [1] and in data set [4] were 4.44 µM and 4.4 µM, respectively. In data set [2], this molecule came in with a chromatographic logD of 2.02. For the same molecule, the solubility in data set [3] is 74 µM (≈ 33.6 µg/mL). Also, the Papp in data set [5] was determined as 8 ×10⁻⁶ cm/s.
On the same counts, the results for `CN1CCN(c2ccc(Nc3nccc(-c4sc(N)nc4-c4ccc(F)cc4)n3)cc2)CC1` are over 5 µM, 2.5 µM, 3.61, 8 µM (≈ 3.69 µg/mL) and 26 ×10⁻⁶ cm/s.
On the same counts, the results for `Cc1csc(Nc2nccc(-c3sc(C4CCNCC4)nc3-c3ccc(F)cc3)n2)n1` are 3.85 µM, 2.2 µM, 2.99, 40 µM (≈ 18.1 µg/mL) and 15 ×10⁻⁶ cm/s.
On the same counts, the results for `Cc1cc(Nc2nccc(-c3sc(C4CCNCC4)nc3-c3ccc(F)cc3)n2)nn1C` are over 5 µM, 5.1 µM, 2.52, 146 µM (≈ 65.6 µg/mL) and 20 ×10⁻⁶ cm/s.
Consider `CN1CCN(CCNc2nccc(-c3sc(C4CCNCC4)nc3-c3ccc(F)cc3)n2)CC1`, for which the EC50 was over 5 µM in data set [1] and 100 µM in data set [4]. Further, in data set [2], the chromatographic logD amounted to 1.34. In data set [3], this molecule gave a solubility of 238 µM (≈ 115 µg/mL). The Papp in data set [5] stood at 1 ×10⁻⁶ cm/s.
`CCc1cc(Nc2nccc(-c3sc(C4CCNCC4)nc3-c3ccc(F)cc3)n2)nc(C)c1F`: the EC50 was determined as 2.9 µM in data set [1] and 4.3 µM in data set [4]. The same molecule yielded a chromatographic logD in data set [2] of 4.92. Also, the solubility in data set [3] amounted to 17 µM (≈ 8.37 µg/mL).
For the molecule `CCOC(=O)N1CCC(c2nc(-c3ccc(F)cc3)c(-c3ccnc(Nc4ccc(N5CCN(C)CC5)cc4)n3)s2)CC1`, the results for the concentration for a half-maximal effect (EC50) in data set [1] and in data set [4] were over 5 µM and 6.5 µM, respectively. This molecule also gave a chromatographic logD in data set [2] of 6.66. In data set [3], the solubility was determined as 23 µM (≈ 13.8 µg/mL). In data set [5], this molecule yielded a Papp of 41 ×10⁻⁶ cm/s.
On the same counts, the results for `Fc1ccc(-c2nc(C3CCNCC3)sc2-c2ccnc(N3CCCC3)n2)cc1` are over 5 µM, 13.8 µM, 3.71, 374 µM (≈ 153 µg/mL) and 46 ×10⁻⁶ cm/s.
Regarding `O=S(=O)(Nc1nc(-c2ccc(F)cc2)c(-c2ccnc(Nc3ccc(N4CCNCC4)cc3)n2)s1)C1CCNCC1`, the results for the EC50 in data set [1] and in data set [4] were over 5 µM and 74.1 µM, respectively. Besides, in data set [2], the chromatographic logD was 1.34. For the same molecule, the Papp in data set [5] was determined as 3 ×10⁻⁶ cm/s.
Consider `Fc1ccc(-c2nc(C3CCNCC3)sc2-c2ccnc(NCC3CCCO3)n2)cc1` (stereo not given), for which the EC50 is over 5 µM in data set [1] and 17 µM in data set [4]. For the same molecule, in data set [2], the chromatographic logD was 2.77. The solubility in data set [3] was found to be 299 µM (≈ 131 µg/mL). The Papp in data set [5] was determined as 32 ×10⁻⁶ cm/s.
On the same counts, the results for `c1cc(Nc2nccc(-c3sc(C4CCNCC4)nc3C3CC3)n2)ncn1` are 3.45 µM, 43.7 µM, 1.71, 139 µM (≈ 52.7 µg/mL) and 18 ×10⁻⁶ cm/s.
For `Fc1ccc(-c2nc(C3CCNCC3)sc2-c2ccnc(N3CCC(N4CCC4)CC3)n2)cc1`, the EC50 in data set [1] is 4.25 µM; in data set [4], 25.7 µM. Further, the chromatographic logD in data set [2] turned out to be 1.63. In data set [3], this molecule gave a solubility of 114 µM (≈ 54.6 µg/mL). The same molecule registered a Papp in data set [5] of 7.2 ×10⁻⁶ cm/s.
In the case of `Fc1ccc(-c2nc(C3CCNCC3)sc2-c2ccnc(NCCN3CCOCC3)n2)cc1`, the EC50 in data set [1] is over 5 µM. The same molecule had a chromatographic logD in data set [2] of 2.02. The molecule further registered a solubility in data set [3] of 408 µM (≈ 191 µg/mL). The same molecule yielded an apparent permeability (Papp) in data set [5] of 17 ×10⁻⁶ cm/s.
`OC1CCN(c2nccc(-c3sc(C4CCNCC4)nc3-c3ccc(F)cc3)n2)C1` (stereo not given): the EC50 in data set [1] was over 5 µM; in data set [4] it was 72.4 µM. In data set [2], this molecule registered a chromatographic logD of 1.92. The same molecule displayed a solubility in data set [3] of 273 µM (≈ 116 µg/mL). Further, in data set [5], the Papp amounted to 6.5 ×10⁻⁶ cm/s.
On the same counts, the results for `CN(C)C(CNc1nccc(-c2sc(C3CCNCC3)nc2-c2ccc(F)cc2)n1)C1CC1` (stereo not given) are 2.35 µM, 12 µM, 1.68, 514 µM (≈ 240 µg/mL) and 3.4 ×10⁻⁶ cm/s.
On the same counts, the results for `COCCNc1nccc(-c2sc(C3CCNCC3)nc2-c2ccc(F)cc2)n1` are over 5 µM, 33.9 µM, 2.45, 235 µM (≈ 97.2 µg/mL) and 30 ×10⁻⁶ cm/s.
In the case of `CCCS(=O)(=O)Nc1nc(-c2ccc(F)cc2)c(-c2ccnc(Nc3ccc(N4CCNCC4)cc3)n2)s1`, the EC50 in data set [1] was 4.86 µM; in data set [4], 100 µM. Further, the chromatographic logD in data set [2] was 2.5.
As to `Cc1nc(Nc2nccc(-c3sc(C4CCNCC4)nc3-c3ccc(F)cc3)n2)ccc1F`, the figures for the EC50 in data set [1] and in data set [4] were over 5 µM and 5.2 µM, respectively. In addition, in data set [2], the chromatographic logD stood at 3.96. The same molecule yielded a solubility in data set [3] of 16 µM (≈ 7.43 µg/mL). Moreover, the Papp in data set [5] was 30 ×10⁻⁶ cm/s.
On the same counts, the results for `CN(C)CCNc1nccc(-c2sc(C3CCNCC3)nc2-c2ccc(F)cc2)n1` are 3.11 µM, 100 µM, 1.07, 244 µM (≈ 104 µg/mL) and 2.4 ×10⁻⁶ cm/s.
Turning to `Fc1ccc(-c2nc(C3CCNCC3)oc2-c2ccnc(Nc3ccncn3)n2)cc1`, the EC50 is over 5 µM in data set [1] and 21.4 µM in data set [4]. In data set [2], this molecule displayed a chromatographic logD of 1.79. In data set [3], the solubility is 226 µM (≈ 94.3 µg/mL). For the same molecule, the Papp in data set [5] was 19 ×10⁻⁶ cm/s.
Turning to `O[C@H]1CC[C@H](Nc2nccc(-c3sc(C4CCNCC4)nc3-c3ccc(F)cc3)n2)CC1`, the EC50 in data set [1] is over 5 µM; in data set [4] it was 27.5 µM. Also, the chromatographic logD in data set [2] was found to be 2.12. The solubility in data set [3] was determined as 287 µM (≈ 130 µg/mL). In data set [5], this molecule had a Papp of 5.5 ×10⁻⁶ cm/s.
In the case of `Fc1ccc(-c2nc(C3CCNCC3)sc2-c2ccnc(N3CCC(N4CCOCC4)CC3)n2)cc1`, the EC50 in data set [1] came to 2.37 µM; in data set [4] it was 15.5 µM. For the same molecule, the chromatographic logD in data set [2] came out at 2.83. This molecule also displayed a solubility in data set [3] of 251 µM (≈ 128 µg/mL). Moreover, the Papp in data set [5] is 27 ×10⁻⁶ cm/s.
On the same counts, the results for `Fc1ccc(-c2nc(C3CCNCC3)sc2-c2ccnc(NCCN3CCCC3)n2)cc1` are 3.19 µM, 38 µM, 1.13, 297 µM (≈ 134 µg/mL) and 1 ×10⁻⁶ cm/s.
Take `O=C(Nc1nc(-c2ccc(F)cc2)c(-c2ccnc(Nc3ccc(N4CCNCC4)cc3)n2)s1)C1CC1`: the EC50 in data set [1] was over 5 µM; in data set [4], 25.7 µM. The molecule also registered a chromatographic logD in data set [2] of 2.53. In data set [5], this molecule returned a Papp of 2 ×10⁻⁶ cm/s.
As for `Cc1nc(Nc2nccc(-c3sc(C4CCNCC4)nc3-c3ccc(F)cc3)n2)cc(C2CCC2)c1F`, the EC50 is over 5 µM in data set [1] and 18.6 µM in data set [4]. The chromatographic logD in data set [2] amounted to 5.52. This molecule showed a solubility in data set [3] of 7 µM (≈ 3.63 µg/mL).
Regarding `Nc1nc(-c2ccc(F)cc2)c(-c2ccnc(Nc3ccc(N4CCOCC4)cc3)n2)s1`, in data set [2], the chromatographic logD came to 4.61. The solubility in data set [3] was found to be 26 µM (≈ 11.7 µg/mL). Moreover, the EC50 in data set [4] was determined as 19.5 µM. In addition, in data set [5], the Papp was 3 ×10⁻⁶ cm/s.
`CCOc1nccc(Nc2nccc(-c3sc(C4CCNCC4)nc3-c3ccc(F)cc3)n2)n1`: the 50% effective concentration (EC50) was 0.6 µM in data set [1] and 2.1 µM in data set [4]. The molecule also gave a chromatographic logD in data set [2] of 3.21. The same molecule yielded a solubility in data set [3] of 35 µM (≈ 16.7 µg/mL). Moreover, the Papp in data set [5] stood at 17 ×10⁻⁶ cm/s.
As for `Nc1nccc(-c2sc(C3CCNCC3)nc2-c2ccc(F)cc2)n1`, the EC50 in data set [1] turned out to be 2.2 µM; in data set [4], 55 µM. In data set [2], this molecule gave a chromatographic logD of 1.5. In addition, the solubility in data set [3] is 467 µM (≈ 166 µg/mL). Also, the Papp in data set [5] was 13 ×10⁻⁶ cm/s.
On the same counts, the results for `Cc1nccc(Nc2nccc(-c3sc(C4CCNCC4)nc3-c3ccc(F)cc3)n2)n1` are 0.81 µM, 2.5 µM, 2.43, 47 µM (≈ 21 µg/mL) and 18 ×10⁻⁶ cm/s.
On the same counts, the results for `OCCNc1nccc(-c2sc(C3CCNCC3)nc2-c2ccc(F)cc2)n1` are 4.05 µM, 61.7 µM, 1.52, 351 µM (≈ 140 µg/mL) and 1 ×10⁻⁶ cm/s.
As to `CN1CCC(Nc2nccc(-c3sc(C4CCNCC4)nc3-c3ccc(F)cc3)n2)C1` (stereo not given), the EC50 stood at 2.72 µM in data set [1] and 37.2 µM in data set [4]. This molecule registered a chromatographic logD in data set [2] of 1.14. In data set [3], the solubility is 402 µM (≈ 176 µg/mL). In addition, the Papp in data set [5] was 1.7 ×10⁻⁶ cm/s.
Consider `COc1cc(Nc2nccc(-c3sc(C4CCNCC4)nc3-c3ccc(F)cc3)n2)cc(C)n1`, for which the EC50 in data set [1] was 0.38 µM; in data set [4] it was 1.2 µM. Besides, in data set [2], the chromatographic logD is 3.36. The Papp in data set [5] amounted to 19 ×10⁻⁶ cm/s.
For the molecule `Fc1ccc(-c2nc(C3CCNCC3)sc2-c2ccnc(N3CCC(CN4CCOCC4)CC3)n2)cc1`, the figures for the EC50 in data set [1] and in data set [4] were over 5 µM and 12.9 µM, respectively. In data set [2], this molecule displayed a chromatographic logD of 3.75. In addition, in data set [3], the solubility came to 355 µM (≈ 186 µg/mL). Besides, the Papp in data set [5] worked out at 38 ×10⁻⁶ cm/s.
On the same counts, the results for `Fc1ccc(-c2nc(C3CCNCC3)sc2-c2ccnc(Nc3ccn(C4CCNCC4)n3)n2)cc1` are 3.31 µM, 100 µM, 1.29, 131 µM (≈ 66.1 µg/mL) and 3 ×10⁻⁶ cm/s.
On the same counts, the results for `Fc1ccc(-c2nc(C3CCNCC3)sc2-c2ccnc(Nc3ccccn3)n2)cc1` are 2.41 µM, 6.2 µM, 2.96, 56 µM (≈ 24.2 µg/mL) and 33 ×10⁻⁶ cm/s.
With `Oc1cc(Nc2nccc(-c3sc(C4CCNCC4)nc3-c3ccc(F)cc3)n2)ccn1`, the values for the EC50 in data set [1] and in data set [4] were 3.47 µM and 100 µM, respectively. This molecule registered a chromatographic logD in data set [2] of 1.64. Besides, the Papp in data set [5] stood at 2 ×10⁻⁶ cm/s.
